From ChEMBL document CHEMBL3865799, “Synthesis of a series of novel dihydroartemisinin monomers and dimers containing chalcone as a linker and their anticancer activity” (Eur J Med Chem, 2016) come the findings set out here.

The nature of series [1]: Cytotoxicity against human MIAPaCa2 cells assessed as cell growth inhibition at 10 uM after 48 hrs by MTT assay. It is filed as functional. The conditions noted are these: MIA PaCa-2, 48 h, read-out: GI. Put shortly: (§1)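 Adherent lines at 70–75% confluence, grown at 37 °C in 5% CO2 with 10% FCS. Exposed 48 h to compound in DMSO (vehicle <0.2% v/v). MTT dye added 3 h before termination; formazan dissolved in DMSO, OD 570 nm with 620 nm reference. Growth inhibition expressed as % of untreated; IC50 taken from the dose series.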

Series [2] in a line: Cytotoxicity against human PC3 cells assessed as cell growth inhibition at 10 uM after 48 hrs by MTT assay. The format is functional. Particulars: PC-3, 48 h, read-out: GI. Put shortly: as §1
Series [3] can be described thus: Cytotoxicity against human LS180 cells assessed as cell growth inhibition at 0.5 uM after 48 hrs by MTT assay. The format is functional. The conditions noted are these: LS180, 48 h, read-out: GI. Put shortly: as §1
Series [4] in a line: Lipophilicity, log P of the compound. The format is physicochemical. Particulars: octanol/water.
A short description of series [5]: Cell cycle arrest in human HL60 cells assessed as accumulation at subG0 phase at 1 uM after 24 hrs by propidium iodide-DNA fluorescence based FACS analysis (reference value: 5 %). The format is functional. The conditions noted are these: HL-60. Put shortly: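 HL-60 cells seeded at 0.5 × 10^6 cells/ml, exposed 24 h to compound (DMSO vehicle, <0.2% v/v). Pelleted at 400×g, PBS-washed, fixed in 70% ethanol at 4 °C overnight. RNase A treatment at 37 °C for 1.30 h, then propidium iodide staining for 20 min. Flow cytometry on 10,000 events, FL2-A vs FL2-W; subG0 (apoptotic) and phase populations gated.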

`C[C@H]1[C@@H](OCCOc2ccc(/C=C/C(=O)c3ccc(O)cc3)cc2)O[C@@H]2O[C@@]3(C)CC[C@H]4[C@H](C)CC[C@@H]1[C@@]24OO3`: the inhibition of growth at 10 µM in series [1] is 16.8%; in series [2], 41.5%. Also, in series [3], the inhibition of growth at 0.5 µM is 32.2%. Moreover, in series [4], the logP came to 6.33.

With `C[C@H]1[C@@H](OCCOc2cccc(C(=O)/C=C/c3ccc(O)cc3)c2)O[C@@H]2O[C@@]3(C)CC[C@H]4[C@H](C)CC[C@@H]1[C@@]24OO3`, the values for the inhibition of growth at 10 µM in series [1] and in series [2] were 15.1% and 29.6%, respectively. Moreover, the Activity in series [5] was 65%. Also, in series [3], the inhibition of growth at 0.5 µM is 21.7%. This compound also came in with a logP in series [4] of 6.33.
